Among the data in ChEMBL document CHEMBL1143161, “Non-charged thiamine analogs as inhibitors of enzyme transketolase” (Bioorg Med Chem Lett, 2008) are Kd and EC50 values, retold here.

Structures are written as SMILES.

The target in experiment [1] is T1, Transketolase (Homo sapiens, UniProt P29401).
T1 sequence (P29401 whole entry): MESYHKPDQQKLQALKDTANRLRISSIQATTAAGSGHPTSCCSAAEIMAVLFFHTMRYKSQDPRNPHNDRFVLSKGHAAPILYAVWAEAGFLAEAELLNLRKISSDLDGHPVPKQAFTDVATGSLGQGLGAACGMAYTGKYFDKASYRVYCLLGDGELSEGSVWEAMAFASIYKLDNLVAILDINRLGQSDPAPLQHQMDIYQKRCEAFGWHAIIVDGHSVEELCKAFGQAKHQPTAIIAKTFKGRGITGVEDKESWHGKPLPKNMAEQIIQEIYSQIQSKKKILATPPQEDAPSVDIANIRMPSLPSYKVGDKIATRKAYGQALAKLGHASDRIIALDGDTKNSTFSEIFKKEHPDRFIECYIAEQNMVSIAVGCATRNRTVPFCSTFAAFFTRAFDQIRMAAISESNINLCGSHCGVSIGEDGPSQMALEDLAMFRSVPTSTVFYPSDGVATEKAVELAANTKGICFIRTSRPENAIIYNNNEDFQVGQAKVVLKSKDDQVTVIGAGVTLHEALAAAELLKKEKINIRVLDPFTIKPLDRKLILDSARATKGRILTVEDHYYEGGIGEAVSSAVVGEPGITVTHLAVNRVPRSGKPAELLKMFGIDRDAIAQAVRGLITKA
The experiment is described as follows: Inhibition of apo-transketolase.

The target in experiment [2] is T1, Transketolase. The experiment is described as follows: Inhibition of transketolase in human HCT116 cells. In kind it is cell-based, HCT-116. In short, it runs like this:
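Cellular TK assay in human colon cancer HCT-116 cells, run in triplicate. EC50 reported as the average, with data within 4-fold of the mean.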

Experiment [3] addresses T1, Transketolase. The experiment is described as follows: Inhibition of apo-transketolase by coupled TPPK/Apo-TK enzymatic assay. The essentials: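 Each compound was first checked for pyrophosphorylation by TPPK, with thiamine as the control substrate; pyrophosphorylation was scored relative to thiamine. Compounds were then tested for competition with TPP in inhibiting TK activity. Kd is the average of at least three experiments, with data within 2-fold of the mean.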

Take `CC(=O)Nc1ncc(Cc2csc(CCO)c2C)c(N)n1`: the Kd on Transketolase [1] was determined as 1.1 µM; on Transketolase [3] it was 3 nM. In addition, the concentration for a half-maximal effect (EC50) on Transketolase [2] came to 6.3 µM.
Turning to `Cc1c(Cc2cnc(N)nc2N)csc1CCO`, binding at Transketolase [1] was characterised by a dissociation constant (Kd) of 2.2 µM. Besides, the EC50 on Transketolase [2] came out at 8.5 µM.
With `Cc1c(Cc2cnc(-c3ccccc3)nc2N)csc1CCO`, the results for the Kd at Transketolase [1] and on Transketolase [3] were above 500 µM and 230 nM, respectively. The EC50 at Transketolase [2] is above 10 µM.
As for `Cc1c(Cc2cnc(C(C)C)nc2N)csc1CCO`, the figures for the Kd on Transketolase [1] and at Transketolase [3] were above 500 µM and 64 nM, respectively. For the same compound, the EC50 at Transketolase [2] was 2.6 µM.
In the case of `Cc1c(Cc2cnc(C3CC3)nc2N)csc1CCO`, the Kd is above 500 µM at Transketolase [1] and 60 nM on Transketolase [3]. In addition, the EC50 on Transketolase [2] is 0.66 µM.
For `Cc1ncc(Cc2[nH]nc(CCO)c2C)c(N)n1`, at Transketolase [2], it took 17 µM to reach a half-maximal effect (EC50).
With `Cc1ncc(Cc2nn(C)c(CCO)c2C)c(N)n1`, a half-maximal effect on Transketolase [2] (EC50) was put at 4.7 µM.
`Cc1ncc(Cc2c(C)c(CCO)nn2C)c(N)n1` showed a concentration giving a half-maximal response (EC50) at Transketolase [2] of 1.1 µM.
Compound `Cc1c(Cc2cncnc2N)csc1CCO` showed a Kd at Transketolase [1] above 100 µM. Besides, the response on Transketolase [2] was half-maximal at 52 µM (EC50).
Consider `Cc1c(Cc2cnc(C(F)(F)F)nc2N)csc1CCO`, for which the concentration giving a half-maximal response (EC50) on Transketolase [2] turned out to be 25 µM. In addition, binding on Transketolase [3] was characterised by a dissociation constant (Kd) of 63 nM.
As to `Cc1ccc(Cn2c(C)c(CCO)sc2=O)c(N)n1`, on Transketolase [1], the Kd is above 500 µM. Also, the concentration for a half-maximal effect (EC50) at Transketolase [2] amounted to 3.24 µM.
On Transketolase [1], `Cc1ncc(Cn2c(C)c(CCO[P@@](=O)(O)OP(=O)(O)O)sc2=O)c(N)n1` yielded a Kd of 0.016 µM.
Take `Cc1ncc(Cc2csc(CCO)c2C)c(N)n1` [3-DEAZATHIAMINE]: the dissociation constant Kd at Transketolase [1] was determined as 18 µM; at Transketolase [3], 12 nM. Further, the midpoint of the response on Transketolase [2], the EC50, lay at 1.2 µM.
Compound `Cc1ncc(C[n+]2csc(CCO)c2C)c(N)n1` [THIAMINE ION] displayed a dissociation constant Kd at Transketolase [1] of 6800 µM.
`Cc1ncc(Cn2c(C)c(CCO)sc2=O)c(N)n1` [THIAMINE THIAZOLONE]: binding on Transketolase [1] was put at a Kd of 34 µM. Also, the concentration giving a half-maximal response (EC50) on Transketolase [2] is 2.71 µM.
